Experimental data from ChEMBL document CHEMBL1137710, “Synthesis and in vitro antitumor activity of new quinoxaline derivatives” (2009).

How the values were obtained:
Type in all cases: functional
A549 = experiment: Growth inhibition of human A549 cells after 48 hrs by sulforhodamine B assay; details: A549, 48 h
Procedure, shortened: (§1)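 NCI 60-human-tumor-cell-line panel, with compounds tested over a 5-log dose range. Values are taken from dose-response curves as log10 molar concentrations: GI50 is 50% net growth inhibition, TGI is total growth inhibition, and LC50 is 50% net cell death.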

OVCAR-5 = experiment: Growth inhibition of human OVCAR5 cells after 48 hrs by sulforhodamine B assay; details: OVCAR-5, 48 h; procedure, shortened: as §1
KM12 = experiment: Growth inhibition of human KM12 cells after 48 hrs by sulforhodamine B assay; details: KM12, 48 h; procedure, shortened: as §1
OVCAR-8 = experiment: Growth inhibition of human OVCAR8 cells after 48 hrs by sulforhodamine B assay; details: OVCAR-8, 48 h; procedure, shortened: as §1
SF-295 = experiment: Growth inhibition of human SF295 cells after 48 hrs by sulforhodamine B assay; details: SF-295, 48 h; procedure, shortened: as §1
CAKI-1 = experiment: Growth inhibition of human Caki1 cells after 48 hrs by sulforhodamine B assay; details: CAKI-1, 48 h; procedure, shortened: as §1
COLO 205 = experiment: Growth inhibition of human COLO205 cells after 48 hrs by sulforhodamine B assay; details: COLO 205, 48 h; procedure, shortened: as §1
TK-10 = experiment: Growth inhibition of human TK10 cells after 48 hrs by sulforhodamine B assay; details: TK-10, 48 h
Procedure, shortened: (§2)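 Run in the NCI 60-human-tumour-cell-line panel, tested over a 5-log dose range. Dose–response curves gave three values per cell line, each as a log10 molar concentration: GI50 (50% inhibition of net cell growth), TGI (total inhibition of net growth) and LC50 (50% net cell death). The mean graph midpoint is the arithmetic mean over all lines, with insensitive lines entered at the highest concentration tested.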

HCT-116 = experiment: Growth inhibition of human HCT116 cells after 48 hrs by sulforhodamine B assay; details: HCT-116, 48 h; procedure, shortened: as §1
SF-268 = experiment: Anticancer activity against human SF268 cells assessed as cell growth at 100 uM after 48 hrs by sulforhodamine B assay; details: SF-268, 48 h, read-out: Activity
SW-620 = experiment: Growth inhibition of human SW620 cells after 48 hrs by sulforhodamine B assay; details: SW-620, 48 h; procedure, shortened: as §2
NCI-H23 = experiment: Growth inhibition of human NCI-H23 cells after 48 hrs by sulforhodamine B assay; details: NCI-H23, 48 h; procedure, shortened: as §1
M14 = experiment: Growth inhibition of human M14 cells after 48 hrs by sulforhodamine B assay; details: M14, 48 h; procedure, shortened: as §1
PC-3 = experiment: Growth inhibition of human PC3 cells after 48 hrs by sulforhodamine B assay; details: PC-3, 48 h; procedure, shortened: as §1
786-0 = experiment: Growth inhibition of human 786-0 cells after 48 hrs by sulforhodamine B assay; details: 786-0, 48 h; procedure, shortened: as §1
MDA-MB-231 = experiment: Growth inhibition of human MDA-MB-231 cells after 48 hrs by sulforhodamine B assay; details: MDA-MB-231, 48 h; procedure, shortened: as §1
SNB-19 = experiment: Growth inhibition of human SNB19 cells after 48 hrs by sulforhodamine B assay; details: SNB-19, 48 h; procedure, shortened: as §2
SK-OV-3 = experiment: Growth inhibition of human SKOV3 cells after 48 hrs by sulforhodamine B assay; details: SK-OV-3, 48 h; procedure, shortened: as §1
RXF 393 = experiment: Growth inhibition of human RXF393 cells after 48 hrs by sulforhodamine B assay; details: RXF 393, 48 h; procedure, shortened: as §1
SR = experiment: Growth inhibition of human SR cells after 48 hrs by sulforhodamine B assay; procedure, shortened: as §2
U-251 = experiment: Growth inhibition of human U251 cells after 48 hrs by sulforhodamine B assay; details: U-251, 48 h; procedure, shortened: as §2
MDA-MB-435 = experiment: Growth inhibition of human MDA-MB-435 cells after 48 hrs by sulforhodamine B assay; details: MDA-MB-435, 48 h; procedure, shortened: as §1
NCI/ADR-RES = experiment: Growth inhibition of human NCI/ADR-RES cells after 48 hrs by sulforhodamine B assay; procedure, shortened: as §1
DU-145 = experiment: Growth inhibition of human DU145 cells after 48 hrs by sulforhodamine B assay; details: DU-145, 48 h; procedure, shortened: as §1
NCI-H460 = experiment: Growth inhibition of human NCI-H460 cells after 48 hrs by sulforhodamine B assay; details: NCI-H460, 48 h; procedure, shortened: as §1
LOX IMVI = experiment: Growth inhibition of human LOXIMVI cells after 48 hrs by sulforhodamine B assay; procedure, shortened: as §1
MCF7 = experiment: Anticancer activity against human MCF7 cells assessed as cell growth at 100 uM after 48 hrs by sulforhodamine B assay; details: MCF7, 48 h, read-out: Activity
[1] = Growth inhibition of human Hs 578T cells after 48 hrs by sulforhodamine B assay; procedure, shortened: as §1
[2] = Growth inhibition of human […] cells after 48 hrs by sulforhodamine B assay; procedure, shortened: as §1
[3] = read-out: pLC50 (the source's name) (converted)

In the case of Nc1cc(N)c2nc(-c3ccccc3)c(Oc3ccc(Cl)c(Cl)c3)nc2c1, the GI50 (A549) is reported as 18.2 µM, the LC50 (A549) is reported as greater than 100 µM and the TGI (A549; read-out: pTGI (converted)) is reported as 43.7 µM. The GI50 (OVCAR-5) was 25.1 µM, the CC50 (OVCAR-5; [3]) was greater than 100 µM and the TGI (OVCAR-5; read-out: pTGI (converted)) was 58.9 µM. The GI50 (KM12) was 6.31 µM, the LC50 (50% net cell kill) (KM12) was greater than 100 µM and the TGI (KM12; read-out: pTGI (converted)) was 39.8 µM. It also gave a GI50 (OVCAR-8) of 28.2 µM, a CC50 (OVCAR-8; [3]) greater than 100 µM and a TGI (OVCAR-8; read-out: pTGI (converted)) of 89.1 µM. The GI50 (SF-295) was 13.8 µM, the LC50 (50% net cell kill) (SF-295) was 69.2 µM and the TGI (SF-295; read-out: pTGI (converted)) was 30.9 µM. For the same compound, the GI50 (CAKI-1) was 15.8 µM, the CC50 (CAKI-1; [3]) was greater than 100 µM and the TGI (CAKI-1; read-out: pTGI (converted)) was greater than 100 µM. For the same compound, the GI50 (COLO 205) was 20.4 µM, the LC50 (50% net cell kill) (COLO 205) was greater than 100 µM and the TGI (COLO 205; read-out: pTGI (converted)) was 67.6 µM. For the same compound, the GI50 (TK-10) was 24.5 µM, the CC50 (TK-10; [3]) was greater than 100 µM and the TGI (TK-10; read-out: pTGI (converted)) was 63.1 µM. The GI50 (HCT-116) was 15.8 µM, the LC50 (concentration causing 50% net cell death) (HCT-116) was greater than 100 µM and the TGI (HCT-116; read-out: pTGI (converted)) was 47.9 µM. For the same compound, the growth at 100 µM (SF-268) was 0%, the GI50 (SW-620) was 9.77 µM and the CC50 (SW-620; [3]) was 91.2 µM. The TGI (SW-620; read-out: pTGI (converted)) was 30.2 µM, the GI50 (NCI-H23) was 15.5 µM and the LC50 (50% net cell kill concentration) (NCI-H23) was greater than 100 µM. The TGI (NCI-H23; read-out: pTGI (converted)) was 39.8 µM, the GI50 (M14) was 14.1 µM and the CC50 (M14; [3]) was greater than 100 µM. The TGI (M14; read-out: pTGI (converted)) was 70.8 µM, the GI50 (PC-3) was 3.02 µM and the CC50 (PC-3; [3]) was greater than 100 µM. It also gave a TGI (PC-3; read-out: pTGI (converted)) of 14.5 µM, a GI50 (786-0) of 12.6 µM and a CC50 (786-0; [3]) greater than 100 µM. It also gave a TGI (786-0; read-out: pTGI (converted)) of 44.7 µM, a GI50 (MDA-MB-231) of 10.2 µM and a CC50 (MDA-MB-231; [3]) of 66.1 µM. The TGI (MDA-MB-231; read-out: pTGI (converted)) was 26.3 µM, the GI50 (SNB-19) was 20.9 µM and the LC50 (SNB-19) was greater than 100 µM. The TGI (SNB-19; read-out: pTGI (converted)) was 52.5 µM, the GI50 (SK-OV-3) was 24 µM and the CC50 (SK-OV-3; [3]) was greater than 100 µM. It also gave a TGI (SK-OV-3; read-out: pTGI (converted)) of 66.1 µM, a GI50 (RXF 393) of 6.03 µM and a CC50 (RXF 393; [3]) greater than 100 µM. The TGI (RXF 393; read-out: pTGI (converted)) was 58.9 µM, the LC50 (concentration giving 50% net cell death) (SR) was greater than 100 µM and the GI50 (U-251) was 12 µM. For the same compound, the LC50 (50% net cell kill) (U-251) was 83.2 µM, the TGI (U-251; read-out: pTGI (converted)) was 31.6 µM and the GI50 (MDA-MB-435) was 5.01 µM. It also gave a CC50 (MDA-MB-435; [3]) of 93.3 µM, a TGI (MDA-MB-435; read-out: pTGI (converted)) of 20.9 µM and a GI50 (NCI/ADR-RES) of 11.7 µM. The CC50 (NCI/ADR-RES; [3]) was greater than 100 µM, the TGI (NCI/ADR-RES; read-out: pTGI (converted)) was 36.3 µM and the GI50 (DU-145) was 29.5 µM. It also gave a CC50 (DU-145; [3]) greater than 100 µM, a TGI (DU-145; read-out: pTGI (converted)) greater than 100 µM and a GI50 (NCI-H460) of 18.2 µM. It also gave an LC50 (50% net cell kill) (NCI-H460) greater than 100 µM, a TGI (NCI-H460; read-out: pTGI (converted)) of 70.8 µM and a GI50 (LOX IMVI) of 16.2 µM. For the same compound, the LC50 (LOX IMVI) was 72.4 µM, the TGI (LOX IMVI; read-out: pTGI (converted)) was 33.9 µM and the growth at 100 µM (MCF7) was 2%. It also gave a GI50 [1] of 10.7 µM, a CC50 [1, 3] greater than 100 µM and a TGI ([1]; read-out: pTGI (converted)) of 33.9 µM. The GI50 [2] was 3.47 µM, the LC50 [2] was greater than 100 µM and the TGI ([2]; read-out: pTGI (converted)) was greater than 100 µM.
